Data reported in article PMC4839537 (Biochemical pharmacology, 2016).
Numbered stars: 1 amine (or outer) side, 2 acyl side, 3 side chain; on linkers, the order of the positions; unused ones are H or OH. Bridge positions count the residues as written; N and C are the ends. Square brackets hold non-standard residues; d marks the D form. Peptide text beside a SMILES is read from it. * marks the point of attachment. Leu(3R-OH,Nα-propionyl) = CCC(=O)N[C@H](C(=O)*)[C@H](O)C(C)C; X2 = CC(=O)NC(C(=O)OC(C(C)C)C(N[*:1])C(=O)[*:2])C(O)C(C)C; X1 = CC(C)[C@@H](O[*:3])[C@H](N[*:1])C(=O)[*:2]; NMeT = CN[CH](C(=O)O)[CH](C)O; dPhLac = O=C(O)[C@H](O)Cc1ccccc1; PhLac = O=C(O)[CH](O)Cc1ccccc1; NMeA = CN[CH](C)C(=O)O; NMeDha = C=C(NC)C(=O)O

Assays:
M3 muscarinic receptor = M3 muscarinic receptor (Homo sapiens, UniProt P20309); assay type: cell-based
M3 muscarinic receptor, sequence (P20309 whole entry): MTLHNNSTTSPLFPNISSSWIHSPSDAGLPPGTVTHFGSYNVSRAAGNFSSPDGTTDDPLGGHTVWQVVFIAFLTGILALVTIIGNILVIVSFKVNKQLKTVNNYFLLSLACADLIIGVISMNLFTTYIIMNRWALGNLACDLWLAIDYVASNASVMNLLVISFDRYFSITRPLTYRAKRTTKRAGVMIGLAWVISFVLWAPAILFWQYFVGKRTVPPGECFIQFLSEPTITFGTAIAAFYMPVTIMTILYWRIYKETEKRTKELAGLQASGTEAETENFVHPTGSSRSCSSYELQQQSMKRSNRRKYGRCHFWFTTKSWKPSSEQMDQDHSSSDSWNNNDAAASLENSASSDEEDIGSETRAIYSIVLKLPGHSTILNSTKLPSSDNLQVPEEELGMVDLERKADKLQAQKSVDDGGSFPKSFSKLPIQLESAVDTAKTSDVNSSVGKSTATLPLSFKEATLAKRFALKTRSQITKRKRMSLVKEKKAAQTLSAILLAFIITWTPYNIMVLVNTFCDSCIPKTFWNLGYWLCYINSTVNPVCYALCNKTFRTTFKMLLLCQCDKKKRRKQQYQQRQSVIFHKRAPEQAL

P2Y1R = P2Y1R (Homo sapiens, UniProt P47900); assay type: cell-based
P2Y1R, sequence (P47900 whole entry): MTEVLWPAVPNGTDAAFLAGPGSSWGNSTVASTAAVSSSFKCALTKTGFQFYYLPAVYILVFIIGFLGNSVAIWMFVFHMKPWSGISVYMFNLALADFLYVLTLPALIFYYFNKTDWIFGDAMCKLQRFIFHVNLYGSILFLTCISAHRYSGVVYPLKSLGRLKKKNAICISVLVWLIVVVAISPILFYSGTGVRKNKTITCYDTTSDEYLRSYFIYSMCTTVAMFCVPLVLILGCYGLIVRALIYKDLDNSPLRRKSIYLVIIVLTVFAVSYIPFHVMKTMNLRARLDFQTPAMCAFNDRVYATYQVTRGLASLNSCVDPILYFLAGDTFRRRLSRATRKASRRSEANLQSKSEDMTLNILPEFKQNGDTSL

Gαq [1] = conditions: 10 μM, 5 min pretreatment; cited from earlier work
Gα15 = conditions: cited from earlier work
Gβγ = conditions: 10 μM, 5 min pretreatment; compared with PTX 50 ng/ml for 6 h; cited from earlier work
Gαq [2] = conditions: cited from earlier work
recombinant human A2AAR = recombinant human A2AAR (Homo sapiens, UniProt P29274); experiment: CGS21680-induced cAMP accumulation in CHO cells expressing the A2AAR; assay type: cell-based; conditions: data not shown
recombinant human A2AAR, sequence (P29274 whole entry): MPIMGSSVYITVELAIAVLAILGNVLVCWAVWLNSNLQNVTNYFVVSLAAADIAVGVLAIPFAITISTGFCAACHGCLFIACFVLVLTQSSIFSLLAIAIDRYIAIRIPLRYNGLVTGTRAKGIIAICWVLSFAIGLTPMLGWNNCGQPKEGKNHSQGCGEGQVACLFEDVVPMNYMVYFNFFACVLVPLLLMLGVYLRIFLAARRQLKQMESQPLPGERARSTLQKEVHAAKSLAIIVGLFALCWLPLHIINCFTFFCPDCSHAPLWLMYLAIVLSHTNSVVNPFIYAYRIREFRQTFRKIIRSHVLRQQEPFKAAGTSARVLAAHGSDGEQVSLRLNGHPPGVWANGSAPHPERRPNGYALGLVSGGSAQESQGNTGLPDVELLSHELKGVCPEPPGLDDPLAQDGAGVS
Outline: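 CHO cells stably expressing human A2AAR were grown in DMEM with 10% FBS, penicillin/streptomycin and glutamine, then plated in 96-well plates overnight. Cells were pretreated with test compound (300 nM) for 30 min or with pertussis toxin (200 ng/ml) overnight. Agonist was then added with rolipram (10 μM). Supernatant was removed, cells were lysed in 0.3% Tween-20, and cAMP was measured by AlphaScreen.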

Gα16 = conditions: 1 μM; cited from earlier work
M2 muscarinic receptor = M2 muscarinic receptor (Homo sapiens, UniProt P08172); assay type: cell-based
M2 muscarinic receptor, sequence (P08172 whole entry): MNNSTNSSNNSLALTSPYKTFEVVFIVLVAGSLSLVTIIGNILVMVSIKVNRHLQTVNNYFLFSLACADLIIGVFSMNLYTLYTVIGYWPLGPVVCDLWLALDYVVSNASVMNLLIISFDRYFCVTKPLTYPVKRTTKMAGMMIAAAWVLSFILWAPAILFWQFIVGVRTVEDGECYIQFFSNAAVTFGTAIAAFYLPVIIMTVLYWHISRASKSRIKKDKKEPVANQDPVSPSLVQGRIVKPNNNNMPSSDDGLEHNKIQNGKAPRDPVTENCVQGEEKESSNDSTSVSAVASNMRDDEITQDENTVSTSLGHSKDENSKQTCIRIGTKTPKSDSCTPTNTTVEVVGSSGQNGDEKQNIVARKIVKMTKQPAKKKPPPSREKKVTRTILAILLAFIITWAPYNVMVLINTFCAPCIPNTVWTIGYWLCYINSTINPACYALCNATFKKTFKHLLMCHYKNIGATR

endogenous human P2Y1R = endogenous human P2Y1R (Homo sapiens, UniProt P47900); assay type: cell-based
endogenous human P2Y1R, sequence (P47900 whole entry): as the sequence (P47900 whole entry) above

[3] = target: recombinant human A2BAR (Gαs) (Homo sapiens, UniProt P29275); assay type: cell-based
recombinant human A2BAR (Gαs), sequence (P29275 whole entry): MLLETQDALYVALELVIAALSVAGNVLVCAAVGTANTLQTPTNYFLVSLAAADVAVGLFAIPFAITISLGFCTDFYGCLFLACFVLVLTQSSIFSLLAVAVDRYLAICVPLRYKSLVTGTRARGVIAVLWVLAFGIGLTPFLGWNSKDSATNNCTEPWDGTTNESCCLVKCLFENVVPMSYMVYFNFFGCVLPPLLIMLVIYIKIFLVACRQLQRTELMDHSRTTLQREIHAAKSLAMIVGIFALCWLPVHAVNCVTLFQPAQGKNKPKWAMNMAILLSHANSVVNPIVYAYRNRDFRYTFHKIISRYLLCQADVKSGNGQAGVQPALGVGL

Gαq-coupled P2Y1R = Gαq-coupled P2Y1R (Homo sapiens, UniProt P47900); experiment: Akt1/2/3 phosphorylation in 1321N1 cells expressing the P2Y1R; assay type: cell-based; conditions: UBO-QIC 100 nM
Gαq-coupled P2Y1R, sequence (P47900 whole entry): as the sequence (P47900 whole entry) above
Outline: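 1321N1 astrocytoma cells expressing human P2Y1R were seeded at 30,000 cells/100 μl in complete medium. After attachment they were serum-starved overnight, pretreated with test compound (100 nM) for 30 min, then given agonist in Hank's buffered salt solution for 20 min. Lysed cells were assayed for p-Akt1/2/3 (Ser473) by AlphaScreen SureFire. Mean ± SEM of 3 independent experiments in duplicate.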

ERK1/2 activation = ERK1/2 activation mediated through various GPCRs; assay type: cell-based
Outline: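 CHO (A1AR, M2, M3) or 1321N1 (P2Y1R) cells were seeded at 30,000 cells/100 μl and serum-starved overnight after attachment. Pretreatment was test compound or GO6983 (10 μM) for 30 min, or pertussis toxin (200 ng/ml) overnight. Agonists in Hank's buffered salt solution were applied for 5 min. Cells were lysed and p-ERK1/2 (Thr202/Tyr204) was read by AlphaScreen SureFire.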

[4] = system: Gαq-coupled T1R1/T1R3 heterodimeric taste receptor; conditions: MIN6 cells; cited from earlier work
P2Y1R (Gq-coupled) = P2Y1R (Gq-coupled) (Homo sapiens, UniProt P47900); assay type: cell-based
P2Y1R (Gq-coupled), sequence (P47900 whole entry): as above

human A1AR (Gi-coupled) = human A1AR (Gi-coupled) (Homo sapiens, UniProt P30542); assay type: cell-based
human A1AR (Gi-coupled), sequence (P30542 whole entry): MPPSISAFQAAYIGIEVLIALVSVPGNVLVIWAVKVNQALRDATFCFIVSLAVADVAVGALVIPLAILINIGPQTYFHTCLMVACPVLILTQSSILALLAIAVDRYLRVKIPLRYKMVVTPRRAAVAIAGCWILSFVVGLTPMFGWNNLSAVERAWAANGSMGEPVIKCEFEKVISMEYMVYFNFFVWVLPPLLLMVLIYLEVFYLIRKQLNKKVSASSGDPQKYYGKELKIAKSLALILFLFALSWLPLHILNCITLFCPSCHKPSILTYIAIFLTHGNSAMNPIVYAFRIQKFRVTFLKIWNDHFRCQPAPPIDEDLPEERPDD

[5] = target: M2 muscarinic receptor (Gi-coupled) (Homo sapiens, UniProt P08172); assay type: cell-based
M2 muscarinic receptor (Gi-coupled), sequence (P08172 whole entry): as the sequence (P08172 whole entry) above

Gi-coupled A1AR = Gi-coupled A1AR (Homo sapiens, UniProt P30542); assay type: cell-based
Gi-coupled A1AR, sequence (P30542 whole entry): as the sequence (P30542 whole entry) above

[6] = cited from earlier work
A1AR = A1AR (Homo sapiens, UniProt P30542); assay type: cell-based
A1AR, sequence (P30542 whole entry): as above

Gαi subunits = conditions: cited from earlier work
[7] = target: recombinant human M3 muscarinic receptor (Gαq) (Homo sapiens, UniProt P20309); assay type: cell-based
recombinant human M3 muscarinic receptor (Gαq), sequence (P20309 whole entry): as the sequence (P20309 whole entry) above

endogenous A1AR = endogenous A1AR (Mesocricetus auratus, UniProt A0A1U8BVR4); assay type: cell-based, Syrian hamster
endogenous A1AR, sequence (A0A1U8BVR4 1-326): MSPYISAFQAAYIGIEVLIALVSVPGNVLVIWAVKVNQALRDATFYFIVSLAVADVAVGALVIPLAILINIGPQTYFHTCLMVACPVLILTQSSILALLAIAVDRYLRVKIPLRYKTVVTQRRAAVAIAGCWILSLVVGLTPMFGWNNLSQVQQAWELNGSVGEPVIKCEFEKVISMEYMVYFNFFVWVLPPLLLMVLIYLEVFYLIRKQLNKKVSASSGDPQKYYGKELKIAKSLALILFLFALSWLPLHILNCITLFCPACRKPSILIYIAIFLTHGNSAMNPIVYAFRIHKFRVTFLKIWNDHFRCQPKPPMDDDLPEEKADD

Gi-coupled P2Y12R = Gi-coupled P2Y12R (Homo sapiens, UniProt Q9H244); assay type: cell-based
Gi-coupled P2Y12R, sequence (Q9H244 whole entry): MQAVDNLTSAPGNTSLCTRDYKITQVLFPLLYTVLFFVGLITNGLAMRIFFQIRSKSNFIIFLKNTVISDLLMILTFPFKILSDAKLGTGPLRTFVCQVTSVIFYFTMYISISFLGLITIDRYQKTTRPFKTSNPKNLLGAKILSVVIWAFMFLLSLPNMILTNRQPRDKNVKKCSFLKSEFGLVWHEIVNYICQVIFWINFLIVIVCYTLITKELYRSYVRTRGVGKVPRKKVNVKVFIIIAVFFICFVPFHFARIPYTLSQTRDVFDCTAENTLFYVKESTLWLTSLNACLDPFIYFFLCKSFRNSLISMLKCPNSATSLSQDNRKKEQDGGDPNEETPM

P2Y12R (Gi-coupled) = P2Y12R (Gi-coupled) (Homo sapiens, UniProt Q9H244); assay type: cell-based
P2Y12R (Gi-coupled), sequence (Q9H244 whole entry): as above

platelet aggregation = conditions: cited from earlier work

COc1ccc2c(c1)c(C1=C(c3c[nH]c4ccccc34)C(=O)NC1=O)cn2CCCN(C)C [GO6983, 3-[1-[3-(dimethylamino)propyl]-5-methoxy-1H-indol-3-yl]-4-(1H-indol-3-yl)-1H-pyrrole-2,5-dione]
Effect on ERK1/2 phosphorylation (M3 muscarinic receptor): completely blocked | Effect on ERK1/2 phosphorylation (P2Y1R): completely blocked

C=C1C(=O)NC(C)C(=O)N(C)C(C)C(=O)NC(C(OC(=O)C(NC(C)=O)C(O)C(C)C)C(C)C)C(=O)N(C)C(C(C)OC)C(=O)OC(C)C(NC(C)=O)C(=O)OC(Cc2ccccc2)C(=O)N1C (stereo not drawn) [YM-254890] (Ac-T[PhLac][NMeDha]A[NMeA][X2][NMeT](Me); ester 1-C; configuration not given here)
Inhibition of UTP-mediated Ca2+ release (Gαq [1]): much larger inhibition | Effect on Gα15-mediated Ca2+ release (Gα15): only a small effect | Inhibition of fMLP-induced Ca2+ mobilization (Gβγ): to a lesser extent than pertussis toxin | Effect on release of GDP from Gαq (Gαq [2]): inhibits the release of GDP from Gαq

C=C1C(=O)N[C@@H](C)C(=O)N(C)[C@@H](C)C(=O)N[C@@H]([C@H](OC(=O)[C@@H](NC(=O)CC)[C@H](O)C(C)C)C(C)C)C(=O)N(C)[C@@H]([C@@H](C)OC)C(=O)O[C@H](C(C)C)[C@H](NC(C)=O)C(=O)O[C@H](Cc2ccccc2)C(=O)N1C [UBO-QIC, L-threonine, (3R)-N-acetyl-3-hydroxy-L-leucyl-(αR)-α-hydroxybenzenepropanoyl-2,3-didehydro-N-methylalanyl-L-alanyl-N-methyl-L-alanyl-(3R)-3-[[(2S,3R)-3-hydroxy-4-methyl-1-oxo-2-[(1-oxopropyl)amino]pentyl]oxy]-L-leucyl-N,O-dimethyl-, (7→1)-lactone] (Ac-[X1][dPhLac][NMeDha]A[NMeA][X1](Leu(3R-OH,Nα-propionyl))[NMeT](Me); ester 1-C)
Effect on CGS21680-induced cAMP accumulation (recombinant human A2AAR): did not affect | Effect on Gα16 (Gα16): could inhibit Gα16 | Block of the maximal agonist effect in ERK1/2 phosphorylation (M2 muscarinic receptor): ≤ 30% | Effect on MRS2365-mediated calcium transients (endogenous human P2Y1R): antagonizes | Effect of inhibitor on NECA-induced cAMP accumulation [3]: did not show any effect | Effect on 2MeSADP-induced Akt1/2/3 phosphorylation (Gαq-coupled P2Y1R): completely inhibited | Effect on ERK1/2 activation (ERK1/2 activation; UBO-QIC 10 nM, initial experiment): little if any effect | Effect on agonist concentration-response curves, ERK1/2 (ERK1/2 activation; in all cases (P2Y1, A1AR, M2, M3)): somewhat non-parallel right shift | Effect on ERK1/2 stimulation [4]: only partially reduced | Effect on agonist effects (calcium) (P2Y1R (Gq-coupled)): completely blocked | Effect on calcium responses (P2Y1R (Gq-coupled)): completely blocked | Effect on agonist effects (calcium) (human A1AR (Gi-coupled)): completely blocked | Effect on calcium responses (human A1AR (Gi-coupled)): completely blocked | Effect on agonist effects (calcium) [5]: completely blocked | Effect on calcium responses [5]: completely blocked | Effect on Akt1/2/3 activity (Gi-coupled A1AR): no effect | Effect on blood pressure [6]: decrease blood pressure | Block of the maximal agonist effect in ERK1/2 phosphorylation (A1AR): ≤ 30% | Effect on phosphorylation of protein kinase B (Akt) (Gαi subunits): no effect | Effect of inhibitor on carbachol-induced Ca2+ transients [7]: completely blocked | Effect on CPA-induced intracellular calcium mobilization (endogenous A1AR): completely blocked | Effect on Akt1/2/3 activity (Gi-coupled P2Y12R): no effect | Effect on the maximum effect of 2MeSADP-stimulated Akt activity (Gi-coupled P2Y12R): modest but significant inhibition | Effect on agonist effects (calcium) (P2Y12R (Gi-coupled)): completely blocked | Effect on calcium responses (P2Y12R (Gi-coupled)): completely blocked | Effect on platelet aggregation (platelet aggregation): inhibit platelet aggregation | Block of the maximal agonist effect in ERK1/2 phosphorylation (P2Y1R): ≤ 30%
